Experiment [1] deals with Aorta. As to the kind of experiment: Antiangiogenic activity in Wistar rat thoracic aortic rings assessed as inhibition of microvessel sprouting at 25 uM after 7 days by phase-contrst microscopy. It is filed as functional. Particulars: 168 h. Summed up: (§1)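 Thoracic aorta from six-week-old SPF male Wistar rat, everted, cut into 1-mm rings, embedded in porcine tendon collagen gel (30 min, 37 °C). Rings overlaid with RPMI 1640 plus 1% TIS+ containing compound doses or DMSO; 7 days at 37 °C, 5% CO2. Sprout length from cut end to capillary mid-point by phase-contrast microscopy; mean ± SD, n = 6.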

The subject of experiment [2] is HUVEC. As to the kind of experiment: Antiangiogenic activity in HUVEC assessed as inhibition of VEGF-induced cell migration at 50 uM after 6 hrs by boyden chamber assay. It is filed as functional, cell-based. As to conditions: Homo sapiens.
The subject of experiment [3] is HUVEC. As to the kind of experiment: Antiangiogenic activity in HUVEC assessed as inhibition of tubule formation at 20 uM after 12 hrs by inverted light microscopy. Particulars: Homo sapiens. It is filed as functional, cell-based. The procedure, abridged:
(§2)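 Cells suspended in HuMedia EG2 with graded doses or DMSO vehicle, seeded onto solidified Matrigel and incubated 12 h at 37 °C, 5% CO2. Capillary-like tube length measured microscopically against vehicle control; mean ± SD, n = 5.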

The target in experiment [4] is T1, Mitogen-activated protein kinase; ERK1/ERK2 (Homo sapiens) (UniProt P27361+P28482). The experiment in a line: Inhibition of VEGF-induced Erk1/2 phosphorylation in HUVEC at 2.5 to 10 uM pretreated for 60 mins prior VEGF stimulation measured after 10 mins by Western blotting. Particulars: TDE = time-dependent effect. It is filed as protein assay. The procedure, abridged: (§3)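 Cells pretreated 1 h with 0–10 µM compound or DMSO, then stimulated with VEGF (10 ng/mL) for 10 min, PBS-washed, lysed with M-PER, protein by microBCA. Blots probed for phospho-Erk1/2 or phospho-Akt (4 °C overnight) and total Erk1/2 or Akt (room temperature); chemiluminescent detection; mean ± SD, n = 3.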
In general terms: Immunoblotting shows a protein as a band on a membrane.

In experiment [5] the test system is HUVEC. The experiment in a line: Antiangiogenic activity in HUVEC assessed as inhibition of cell proliferation after 72 hrs by WST-8-based spectrophotometry. It is filed as functional. As to conditions: Homo sapiens. Summed up: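 Cells seeded in HuMedia EG2, 24 h at 37 °C, 5% CO2, then fresh medium with graded doses or DMSO vehicle for 72 h. Proliferation read by WST-8 at 450 nm; mean ± SD, n = 5; IC50 from dose–response.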

Experiment [6] relates to Aorta. As to the kind of experiment: Antiangiogenic activity in Wistar rat thoracic aortic rings assessed as inhibition of microvessel sprouting after 7 days by phase-contrst microscopy. Type of experiment: functional, tissue-based. The procedure, abridged: as §1
Experiment [7] concerns the target T1, Mitogen-activated protein kinase; ERK1/ERK2 (Homo sapiens). The experiment in a line: Inhibition of VEGF-induced Erk1/2 phosphorylation in HUVEC pretreated for 60 mins prior VEGF stimulation measured after 10 mins by Western blotting. Type of experiment: protein assay. The procedure, abridged: as §3
Experiment [8] deals with HUVEC. The experiment in a line: Antiangiogenic activity in HUVEC assessed as inhibition of tubule formation after 12 hrs by inverted light microscopy. As to conditions: Homo sapiens. Type of experiment: functional, cell-based. The procedure, abridged: as §2
Experiment [9] deals with HUVEC. As to the kind of experiment: Antiangiogenic activity in HUVEC assessed as inhibition of tubule formation at 5 uM after 12 hrs by inverted light microscopy. Type of experiment: functional, cell-based. As to conditions: Homo sapiens. The procedure, abridged:
as §2

Experiment [10] has as its system HUVEC. As to the kind of experiment: Inhibition of VEGF-induced Akt phosphorylation in HUVEC at 2.5 to 10 uM pretreated for 60 mins prior VEGF stimulation measured after 10 mins by Western blotting. Type of experiment: cell-based. Particulars: Homo sapiens. The procedure, abridged:
as §3

Calls of active or inactive are those of the source. The rule behind the calls is not given here.

T1 sequence (P27361 whole entry, looked up): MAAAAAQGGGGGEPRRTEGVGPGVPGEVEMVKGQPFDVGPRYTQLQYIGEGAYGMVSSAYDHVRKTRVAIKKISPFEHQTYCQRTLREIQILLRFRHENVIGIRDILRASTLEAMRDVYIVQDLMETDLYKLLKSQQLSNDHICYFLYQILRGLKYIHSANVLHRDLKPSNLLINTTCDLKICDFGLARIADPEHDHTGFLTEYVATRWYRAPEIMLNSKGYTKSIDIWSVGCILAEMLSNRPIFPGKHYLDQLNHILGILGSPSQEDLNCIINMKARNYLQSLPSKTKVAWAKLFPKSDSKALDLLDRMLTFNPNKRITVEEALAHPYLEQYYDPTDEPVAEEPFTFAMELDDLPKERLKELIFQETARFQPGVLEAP
T1 sequence (P28482 whole entry, looked up): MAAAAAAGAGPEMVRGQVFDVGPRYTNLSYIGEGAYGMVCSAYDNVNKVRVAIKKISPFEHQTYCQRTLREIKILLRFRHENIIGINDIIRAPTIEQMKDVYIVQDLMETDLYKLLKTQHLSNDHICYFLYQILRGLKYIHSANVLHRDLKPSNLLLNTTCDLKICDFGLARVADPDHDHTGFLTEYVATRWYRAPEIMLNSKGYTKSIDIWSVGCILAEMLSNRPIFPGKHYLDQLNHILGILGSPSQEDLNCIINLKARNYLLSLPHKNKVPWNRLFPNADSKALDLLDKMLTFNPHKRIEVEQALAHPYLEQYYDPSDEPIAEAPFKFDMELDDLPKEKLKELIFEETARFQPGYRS

On to `C=C1C(=O)O[C@@H]2C[C@@H]3[C@]4(CC[C@]5(C)[C@@H]([C@H](C)CC/C=C(\C)C=O)CC[C@@]35C)C[C@]4(CCC(=O)Oc3ccccc3)[C@H]12`, for which the inhibition at 25 µM in the experiment on Aorta [1] was 10%.
The same measure, in the same setting: to `C=C1C(=O)O[C@@H]2C[C@@H]3[C@]4(CC[C@]5(C)[C@@H]([C@H](C)CC/C=C(\C)C=O)CC[C@@]35C)C[C@]4(CCC(=O)N[C@@H](Cc3ccccc3)C(=O)OC)[C@H]12` belongs 10%; to `C=C1C(=O)O[C@@H]2C[C@@H]3[C@]4(CC[C@]5(C)[C@@H]([C@H](C)CC/C=C(\C)C=O)CC[C@@]35C)C[C@]4(CCC(=O)NC(C)(C)C)[C@H]12`, 10%; to `C=C1C(=O)O[C@@H]2C[C@@H]3[C@]4(CC[C@]5(C)[C@@H]([C@H](C)CC/C=C(\C)C=O)CC[C@@]35C)C[C@]4(CCC(=O)NCCCC)[C@H]12`, 10%.
Same read-out and setting: to `C=C1C(=O)O[C@@H]2C[C@@H]3[C@]4(CC[C@]5(C)[C@@H]([C@H](C)CC/C=C(\C)C=O)CC[C@@]35C)C[C@]4(CCC(=O)N3C(=O)CCC3=O)[C@H]12` belongs 10%; to `C=C1C(=O)O[C@@H]2C[C@@H]3[C@]4(CC[C@]5(C)[C@@H]([C@H](C)CC/C=C(\C)COC(=O)c6ccccc6)CC[C@@]35C)C[C@]4(CCC(=O)OC)[C@H]12`, 10%; to `C=C1C(=O)O[C@@H]2C[C@@H]3[C@]4(CC[C@]5(C)[C@@H]([C@H](C)CC/C=C(\C)COC(=O)c6ccncc6)CC[C@@]35C)C[C@]4(CCC(=O)OC)[C@H]12`, 10%.
Same read-out and setting: next, `C=C1C(=O)O[C@@H]2C[C@@H]3[C@]4(CC[C@]5(C)[C@@H]([C@H](C)CC/C=C(\C)COC(=O)c6ccc7ccccc7n6)CC[C@@]35C)C[C@]4(CCC(=O)OC)[C@H]12`: 10%; `C=C1C(=O)O[C@H]2C[C@@H]3[C@@]4(CC[C@]5(C)[C@H]([C@@H](C)CC/C=C(\C)C=O)CC[C@@]35C)C[C@]4(CCC(=O)OC)[C@@H]12` [CORONALOLIDE METHYL ESTER]: 10%.
As for `C=C1C(=O)O[C@@H]2C[C@@H]3[C@]4(CC[C@]5(C)[C@@H]([C@H](C)CC/C=C(\C)C=O)CC[C@@]35C)C[C@]4(CCC(=O)O)[C@H]12` [CORONALOLIDE], the inhibition at 25 µM in the experiment with Aorta [1] turned out to be 85%.
Same read-out and setting: to `C=C1C(=O)O[C@@H]2C[C@@H]3[C@]4(CC[C@]5(C)[C@@H]([C@H](C)CC/C=C(\C)CO)CC[C@@]35C)C[C@]4(CCC(=O)OC)[C@H]12` [SOOTEPIN A] belongs 10%.
As to `C=C1C(=O)O[C@@H]2C[C@@H]3[C@]4(CC[C@]5(C)[C@@H]([C@H](C)CCC=C(C)C)CC[C@@]35C)C[C@]4(CCC(=O)O)[C@H]12` [SOOTEPIN B], the inhibition at 25 µM in the experiment with Aorta [1] was found to be 100%. Further, the outcome with HUVEC [2] was inactive. Moreover, the inhibition result in the experiment with HUVEC [3] and in the experiment on HUVEC [9] was “Active” throughout. For the same molecule, the inhibition entry in experiment [4] is “tde”; in the experiment on Aorta [6], “Dose-dependent effect”; in [7], “Dose-dependent effect”; with HUVEC [8] it was “Dose-dependent effect”. In addition, in the experiment with HUVEC [5], the Activity result is “Dose-dependent effect”. Further, the IC50 in the experiment on HUVEC [5] is 1.2 µM; in the experiment on Aorta [6] (168 h) it was 4.46 µM; in the experiment on HUVEC [8], 11.2 µM. Also, the inhibition entry with HUVEC [10] was “inactive”.
`C=C(C)[C@@H]1CC[C@@H]2[C@]3(CC[C@]4(C)[C@@H]([C@H](C)CCC=C(C)C)CC[C@@]24C)C[C@]13CCC(=O)O` [SOOTEPIN E]: in the experiment on Aorta [1], the inhibition at 25 µM stood at 92%.
Still for that read-out and setting: to `C=C1C(=O)O[C@@H]2C[C@@H]3[C@]4(CC[C@]5(C)[C@@H]([C@H](C)CCC=C(C)C)CC[C@@]35C)C[C@]4(CCC(=O)OC)[C@H]12` [TUBIFEROLIDE METHYL ESTER] belongs 40%.

As a reminder, the inhibition is the percentage by which the read-out fell short of the control. A word on the IC50: it is the concentration at which inhibition is half-maximal.

Source of the values: ChEMBL document CHEMBL1938344, “Antiangiogenic activity of 3,4-seco-cycloartane triterpenes from Thai Gardenia spp. and their semi-synthetic analogs” (Bioorg Med Chem Lett, 2012).
